Screens from PubChem.
Only a selection was taken, and hits are over-represented in it overall.
T cruzi growth-1 – T. cruzi proliferation inhibition; T. cruzi beta-gal in NIH3T3, GalScreen luminescence, 90 h; inhibition, % at 8.34 µM; 77,000 tested, 5.9% active;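 active = mean inhibition above about 93%, with at least 55% of replicates each passing it, limit read from the data, passing the limit was not always enough; inconclusive = only one of those two conditions holds; inactive = neither condition holds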
GASC1 inh – blocks human GASC-1 (KDM4C) demethylase activity | Q9H3R0 | GST-KDM4C 2-372, H3K9me3 peptide, LANCE TR-FRET | inhibition, % at 12.5 µM | 96,000 tested, 0.15% active;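 active = mean replicate inhibition above about 25%, with at least 55% of replicates also reaching it, limit read from the data, passing the limit was not always enough; inconclusive = only one of those two conditions met; inactive = neither condition met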
Target sequence (Q9H3R0 2-372 limits assumed): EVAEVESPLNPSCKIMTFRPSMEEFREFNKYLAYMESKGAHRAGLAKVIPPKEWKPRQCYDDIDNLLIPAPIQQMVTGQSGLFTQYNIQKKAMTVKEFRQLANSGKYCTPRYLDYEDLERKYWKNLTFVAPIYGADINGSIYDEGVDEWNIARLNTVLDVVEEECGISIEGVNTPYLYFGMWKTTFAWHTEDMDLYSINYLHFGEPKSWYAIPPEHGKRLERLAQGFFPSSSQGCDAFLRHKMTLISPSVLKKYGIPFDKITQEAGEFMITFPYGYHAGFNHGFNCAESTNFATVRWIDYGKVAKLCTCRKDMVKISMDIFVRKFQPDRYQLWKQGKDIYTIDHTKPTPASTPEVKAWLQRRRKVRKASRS
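System – N-terminal GST-fused human GASC-1 (KDM4C) fragment, residues 2-372 · Input – enzyme final amount 10 nM · Technique – LANCE TR-FRET, Eu antibody, ULight-streptavidin, EDTA, ex 340 nm, em 618/671 nm · Medium – HEPES buffer, pH 7.5, plus ascorbate · Incubation – enzyme reaction 30 min, then detection 60 min, both room temperature · Reagent – H3K9me3 peptide with Fe(II)/2OG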
IDH1 mut inh – inhibitors of human IDH1 R132H; O75874; IDH1 R132H reductase, diaphorase/resazurin fluorescence, 60 min; inhibition, % at 10 µM; 70,000 tested, 0.18% active; AID 624101; in the data active = inhibition above about 34%; inconclusive = no clear call, values can overlap the other calls; inactive = below about 11%;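 also: 0% = DMSO and 100% = no enzyme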
Target sequence (O75874 whole entry R132H): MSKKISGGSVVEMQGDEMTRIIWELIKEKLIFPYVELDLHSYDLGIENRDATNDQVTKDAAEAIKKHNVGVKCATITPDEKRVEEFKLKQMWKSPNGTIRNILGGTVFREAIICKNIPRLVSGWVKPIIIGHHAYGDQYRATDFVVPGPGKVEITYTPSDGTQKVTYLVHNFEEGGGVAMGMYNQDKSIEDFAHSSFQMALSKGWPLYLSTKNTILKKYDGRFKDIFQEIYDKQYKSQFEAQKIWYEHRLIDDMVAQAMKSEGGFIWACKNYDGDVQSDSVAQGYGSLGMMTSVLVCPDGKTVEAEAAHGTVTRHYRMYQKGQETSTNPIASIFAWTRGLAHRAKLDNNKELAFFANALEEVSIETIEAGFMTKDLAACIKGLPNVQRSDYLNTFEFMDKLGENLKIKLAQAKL
T cruzi growth-2 – inhibitors of T. cruzi proliferation. shares compounds with T cruzi growth-1. T. cruzi beta-gal in NIH3T3, GalScreen luminescence, 90 h. inhibition, % at 8.35 µM. 5,600 tested, 72% active;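 active = mean replicate inhibition above about 95% and at least 55% of replicates individually reaching it, limit read from the data; inconclusive = only one of the two criteria is met; inactive = neither criterion is met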
T cruzi growth-3 – Trypanosoma cruzi proliferation inhibition; shares compounds with T cruzi growth-1; T. cruzi beta-gal in NIH3T3, GalScreen luminescence, 90 h; inhibition, % at 2.09 µM; 5,600 tested, 21% active;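 active = mean inhibition above about 95%, with at least 55% of replicates also reaching it, limit read from the data; inconclusive = meets just one of the two conditions; inactive = meets neither condition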;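 also: plate controls were neutral control median for no effect and positive control median for full effect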
3T3 cytotox – cytotoxicity in mouse NIH/3T3 fibroblasts; shares compounds with T cruzi growth-1; NIH/3T3 viability, CellTiter-Glo ATP luminescence, 90 h; cytotoxicity (signal decrease), % at 8.35 µM; 5,600 tested, 14% active; AID 651742;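 active = mean signal decrease across replicates above about 35% based on untreated-well scatter, with enough replicates individually passing, limit read from the data; inconclusive = no rule stated though some were filed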;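 also: 0% = median of neutral control wells and 100% = median of positive control wells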
NIH3T3 tox 2 – cytotoxicity in mouse NIH/3T3 fibroblasts; shares compounds with T cruzi growth-1; NIH/3T3 viability, CellTiter-Glo ATP luminescence, 90 h; inhibition, % at 24.9 µM; 5,600 tested, 56% active;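 active = mean loss of cell viability signal at or above a set limit, and enough replicates individually reaching it; inconclusive = meets only the mean limit or only the replicate share; inactive = meets neither condition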;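 also: 0% = median of neutral control wells and 100% = median of positive control wells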
Numbers without * were called inactive; ? = inconclusive; · = no result given.

SMILES | T cruzi growth-1 | GASC1 inh | IDH1 mut inh | T cruzi growth-2 | T cruzi growth-3 | 3T3 cytotox | NIH3T3 tox 2
COc1ccc(NC(=O)Nc2ccc3c(c2)C(=O)N([C@H](C)CO)C[C@@H](C)[C@H](CN(C)S(=O)(=O)c2ccccc2)OCCCC[C@@H](C)O3)cc1 | -26 | -1 | 1 | · | · | · | ·
C[C@H](CO)N1C[C@H](C)[C@@H](CN(C)Cc2ccccc2)Oc2ccc(NC(=O)Cc3ccccc3)cc2CC1=O | 95 | 3 | 0 | · | · | · | ·
C[C@@H]1CCCCO[C@@H](CN(C)C(=O)Nc2ccccc2)[C@@H](C)CN([C@H](C)CO)C(=O)c2cc(NC(=O)c3ccccc3)ccc2O1 | 19 | -1 | 4 | · | · | · | ·
OC[C@@H]1[C@H](c2ccc(-c3ccccc3F)cc2)[C@@H]2CN(Cc3cncnc3)CCCCN12 | 110* | 0 | · | 88 | 82 | -20 | 50*
CCCC#Cc1ccc2c(c1)O[C@H](CN(C)C(=O)CC1CC1)[C@H](C)CN([C@H](C)CO)S2(=O)=O | 57 | 1 | 2 | · | · | · | ·
C[C@@H]1CN([C@H](C)CO)S(=O)(=O)c2ccc(-c3cccc(C#N)c3)cc2O[C@H]1CN(C)C(=O)Nc1ccccc1F | 88 | 1 | -1 | · | · | · | ·
Cc1ccc(-c2ccc([C@@H]3[C@H](CO)N4CCCCN(S(=O)(=O)c5cccc(C)c5)C[C@@H]34)cc2)cc1 | 108* | · | · | ? | 98* | 34 | 104*
C[C@H]1CN([C@@H](C)CO)C(=O)c2cccc(NC(=O)c3ccc(-c4nccs4)cc3)c2O[C@@H]1CN(C)Cc1ccc(-c2ccccc2)cc1 | 99* | -4 | 0 | 107* | 68 | -3 | -14
C[C@H](CO)N1C[C@H](C)[C@H](CN(C)C)Oc2cc(-c3ccncc3)ccc2S1(=O)=O | 11 | -2 | -10 | · | · | · | ·
CCCNC(=O)[C@@H]1[C@@H](CO)[C@@H]2Cn3c(ccc(-c4cccc(F)c4)c3=O)[C@H]1N2C(=O)c1ccccn1 | 103* | 0 | · | ? | 27 | -20 | -1
CCC(=O)N(C)C[C@H]1Oc2ncc(-c3ccc(C)cc3)cc2C(=O)N([C@@H](C)CO)C[C@H]1C | 68 | 1 | 0 | · | · | · | ·
CCS(=O)(=O)N1[C@H](C#N)[C@@H](c2ccc(C#CC(C)C)cc2)[C@@H]1CO | 55 | 1 | · | · | · | · | ·
CCn1c(SCC(=O)c2ccc(OC)cc2)nnc1-c1cccs1 | · | · | 0 | · | · | · | ·
O=C(C[C@@H]1CC[C@@H]2[C@H](COC[C@@H](O)CN2S(=O)(=O)c2ccc(F)cc2)O1)NCc1ccc(Cl)c(Cl)c1 | 24 | 0 | · | · | · | · | ·
C[C@@H]1CN([C@@H](C)CO)C(=O)c2cc(C3=CCCCC3)cnc2O[C@@H]1CN(C)C(=O)Cc1ccccc1 | 89 | 2 | 0 | · | · | · | ·
O=C(C[C@@H]1CC[C@H]2[C@@H](COC[C@H](O)CN2Cc2ccc(Oc3ccccc3)cc2)O1)N1CCOCC1 | -2 | 3 | · | · | · | · | ·
CNC(=O)C[C@H]1CC[C@@H]2[C@@H](COc3ccc(NC(=O)C4CCCCC4)cc3C(=O)N2C)O1 | -14 | 4 | · | · | · | · | ·
Cc1ccc(OCCSc2n[nH]c3nc4ccccc4n23)cc1 | · | · | 0 | · | · | · | ·
CCCC#Cc1ccc2c(c1)O[C@@H](CN(C)Cc1cncnc1)[C@@H](C)CN([C@H](C)CO)S2(=O)=O | 50 | 18 | 1 | · | · | · | ·
COc1cccc(-c2ccc3c(c2)[C@@H]2[C@@H](CCN2S(=O)(=O)c2ccccc2F)[C@@H](CO)N3)c1 | ? | 0 | · | 98* | 105* | 28 | 101*
C[C@@H]1CCCCO[C@@H](CN(C)S(=O)(=O)c2ccccc2)[C@@H](C)CN([C@H](C)CO)C(=O)c2cc(NC(=O)Nc3ccc(C(F)(F)F)cc3)ccc2O1 | 56 | 0 | 1 | · | · | · | ·
COc1ccc(S(=O)(=O)N[C@H]2C=C[C@@H](CC(=O)N3CCC(Cc4ccccc4)CC3)O[C@H]2CO)cc1 | 110* | 0 | 0 | 59 | 31 | 10 | 70*
CN1c2ccc(-c3ccccc3F)cc2[C@H]2[C@H](CCN2S(=O)(=O)c2ccc(F)cc2)[C@H]1CO | 102* | 6 | · | 100* | 55 | 25 | 72*
C[C@@H]1CCCCO[C@H](CN(C)C(=O)c2ccccc2)[C@H](C)CN([C@H](C)CO)C(=O)c2cc(NS(=O)(=O)c3cn(C)cn3)ccc2O1 | 43 | 0 | -1 | · | · | · | ·
C[C@@H]1CN([C@H](C)CO)S(=O)(=O)c2ccc(-c3ccncc3)cc2O[C@H]1CN(C)C | 24 | 4 | 2 | · | · | · | ·
SMILES | T cruzi growth-1 | GASC1 inh | IDH1 mut inh | T cruzi growth-2 | T cruzi growth-3 | 3T3 cytotox | NIH3T3 tox 2
CN(C)CCCNc1c([N+](=O)[O-])c(=O)n(C)c2ccccc12 | · | · | 1 | · | · | · | ·
C[C@H]1CN([C@@H](C)CO)S(=O)(=O)c2ccc(C3=CCCCC3)cc2O[C@@H]1CN(C)S(C)(=O)=O | -9 | 2 | · | · | · | · | ·
COC1OC(OC)C(O)(CC[C@@]2(O)[C@H](C)C[C@@H](O)C3[C@@](C)(CO)CCC[C@]32C)C1O (stereo partly specified) | · | · | 0 | · | · | · | ·
O=S(=O)(c1ccccc1F)N1CC[C@@H]2[C@H](CO)Nc3ccc(-c4ccc(F)cc4)cc3[C@@H]21 | ? | -1 | · | 90 | 84 | 12 | 105*
C[C@@H]1CCCCO[C@@H](CN(C)Cc2ccc(C(F)(F)F)cc2)[C@@H](C)CN([C@@H](C)CO)C(=O)c2cc(NS(=O)(=O)c3cccs3)ccc2O1 | 93 | -2 | -5 | · | · | · | ·
C[C@@H]1CN([C@@H](C)CO)S(=O)(=O)c2ccc(-c3ccncc3)cc2O[C@H]1CN(C)C | 98* | -1 | -7 | 97* | 15 | 2 | 19
O=C(NC1CCCC1)N1CC(=O)N2[C@H](CO)[C@@H](c3ccc(-c4cccc(F)c4)cc3)[C@H]2C1 | · | 0 | · | · | · | · | ·
C[C@@H]1CN([C@H](C)CO)C(=O)c2cc(NC(=O)c3ccccc3)ccc2O[C@@H](C)CCCCO[C@@H]1CN(C)Cc1ccncc1 | 59 | 1 | 2 | · | · | · | ·
C[C@@H]1CN([C@@H](C)CO)C(=O)c2cc(NC(=O)Nc3ccccc3)ccc2O[C@@H](C)CCCCO[C@H]1CN(C)S(=O)(=O)c1ccccc1 | · | 0 | 0 | · | · | · | ·
C[C@H](CO)N1C[C@H](C)[C@H](CN(C)Cc2ccc(F)cc2)Oc2ncc(C#Cc3ccccc3)cc2C1=O | ? | 0 | 1 | 103* | 88 | 12 | 101*
C[C@@H]1CN([C@H](C)CO)C(=O)c2cc(NC(=O)Nc3cccc4ccccc34)ccc2O[C@@H](C)CCCCO[C@H]1CN(C)Cc1ccncc1 | 100* | -1 | · | 107* | 55 | 36* | 47*
C[C@@H]1CCCCO[C@@H](CN(C)C(=O)Nc2cccc3ccccc23)[C@H](C)CN([C@H](C)CO)C(=O)c2cc(NC(=O)Nc3ccc(F)cc3)ccc2O1 | 96* | -2 | 1 | 102* | 109* | -10 | 2
COCC(=O)NC[C@@H]1[C@H](c2ccc(C3=CCCC3)cc2)[C@H](CO)N1C(C)=O | 116* | 2 | · | 96* | 1 | 3 | -9
